Laboratory results as given in ChEMBL document CHEMBL1811757, “Discovery of naturally occurring aurones that are potent allosteric inhibitors of hepatitis C virus RNA-dependent RNA polymerase” (J Med Chem, 2011).

How the values were obtained:
Huh-7 = assay: Cytotoxicity against human HuH7 cells up to 512 uM after 72 hrs by MTT assay; type: cell-based; settings: huh-7, 72 h
In short: (§1)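 Cells trypsinized in exponential growth and plated at 2000 (HuH7) or 1000 (HEK293) per well. Allowed to attach 96 h at 37°C, 5% CO2. Drug diluted in medium with 1% DMSO final, then 72 h at 37°C, 5% CO2. Viability read by MTT colorimetric assay.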

[1] = Inhibition of HCV genotype 1b J4 N-terminal His-tagged NS5Bdelta21 polymerase expressed in Escherichia coli C41(DE3) assessed as amount of double-stranded RNA synthesis; design: species or system Hepatitis C virus isolate HC-J4
HEK293 = assay: Cytotoxicity against human HEK293 cells up to 512 uM after 72 hrs by MTT assay; type: cell-based; settings: hek293, 72 h; in short: as §1
[2] = tested on: Hepatitis C virus isolate HC-J4; assay: Inhibition of HCV genotype 1b J4 N-terminal His-tagged NS5Bdelta21 polymerase expressed in Escherichia coli C41(DE3) assessed as amount of double-stranded RNA synthesis at 20 uM
[3] = tested on: Hepatitis C virus isolate HC-J4; assay: Ratio of IC50 for HCV genotype 1b J4 NS5Bdelta21 polymerase P495L mutant to IC50 for HCV genotype 1b J4 wild type N-terminal His-tagged NS5Bdelta21 polymerase
In short: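 IC50 measured in cell-free poly U/ATP double-stranded RNA synthesis assay for purified His-tagged NS5BΔ21 P495L mutant and wild type, both prepared identically by Ni-NTA purification. Mutant IC50 divided by wild-type IC50 and reported as fold difference. A Thumb Pocket I benzimidazole inhibitor served as control.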

Hepatitis C virus = assay: Antiviral activity against HCV JFH-1 assessed as inhibition of viral replication by cell based assay; type: functional, organism-based, Hepacivirus hominis

Structure (SMILES)	Activity (Huh-7)	IC50 [1]	Activity (HEK293)	inhibition [2]	Ratio IC50 [3]	IC50 (Hepatitis C virus)
COc1cc(OC)c2c(c1)O/C(=C\c1ccc(O)cc1)C2=O	Non-toxic	> 20 µM	Non-toxic	37%	–	–
O=C1/C(=C/c2ccc(F)cc2F)Oc2cccc(F)c21	Non-toxic	> 20 µM	Non-toxic	10%	–	–
CC(C)(C)c1ccc(/C=C2\Oc3cccc(O)c3C2=O)cc1	Non-toxic	> 20 µM	Non-toxic	60.8%	–	–
O=C1/C(=C/c2ccccc2F)Oc2cccc(O)c21	Non-toxic	> 20 µM	Non-toxic	58%	–	–
O=C1/C(=C/c2ccccc2O)Oc2cccc(O)c21	Non-toxic	11.1 µM	Non-toxic	56%	–	–
O=C1/C(=C/c2ccc(O)c(O)c2)Oc2cc(O)cc(O)c21 [AUREUSIDIN]	–	5.4 µM	–	85%	–	–
COc1cccc(/C=C2\Oc3cc(O)cc(O)c3C2=O)c1OC	Non-toxic	> 20 µM	Non-toxic	74%	–	–
CC(=O)Nc1ccc(-c2ccc(Cl)cc2)c(COc2ccc(-c3nc4cc(C(=O)O)ccc4n3C3CCCCC3)cc2)c1	–	–	–	–	10	–
COc1cc(OC)c2c(c1)O/C(=C\c1cccc(O)c1)C2=O	Non-toxic	> 20 µM	Non-toxic	11%	–	–
O=C1/C(=C/c2ccccc2)Oc2cccc(O)c21	Non-toxic	14.6 µM	Non-toxic	57%	–	–
CCCCc1ccc(/C=C2\Oc3cc(O)cc(O)c3C2=O)cc1	Non-toxic	2.5 µM	Non-toxic	93%	–	–
COc1cc(OC)c2c(c1)O/C(=C\c1ccc(C)cc1C)C2=O	Non-toxic	> 20 µM	Non-toxic	14%	–	–
CC(C)c1ccc(/C=C2\Oc3cccc(O)c3C2=O)cc1	Non-toxic	> 20 µM	Non-toxic	29.9%	–	–
COc1ccc(/C=C2\Oc3cc(O)cc(O)c3C2=O)c(OC)c1OC	Non-toxic	> 20 µM	Non-toxic	50%	–	–
COc1cccc(OC)c1/C=C1\Oc2cccc(O)c2C1=O	Non-toxic	> 20 µM	Non-toxic	47%	–	–
COc1ccc(/C=C2\Oc3cccc(O)c3C2=O)c(OC)c1	Non-toxic	9.7 µM	Non-toxic	75%	–	–
O=C1/C(=C/c2ccccc2O)Oc2cc(O)cc(O)c21	Non-toxic	> 20 µM	Non-toxic	33%	–	–
COc1cc(OC)c2c(c1)O/C(=C\c1ccc(C3CCCCC3)cc1)C2=O	Non-toxic	> 20 µM	Non-toxic	2%	–	–
O=C1/C(=C/c2ccc(O)cc2O)Oc2cc(O)cc(O)c21	Non-toxic	5.8 µM	Non-toxic	81%	–	–
CC(C)c1ccc(/C=C2\Oc3cc(O)cc(O)c3C2=O)cc1	Non-toxic	3.1 µM	Non-toxic	78%	–	–
Cc1ccc(/C=C2\Oc3cccc(O)c3C2=O)c(C)c1	Non-toxic	5.8 µM	Non-toxic	64%	–	–

Structure (SMILES)	Activity (Huh-7)	IC50 [1]	Activity (HEK293)	inhibition [2]	Ratio IC50 [3]	IC50 (Hepatitis C virus)
O=C1/C(=C/c2ccc(C3CCCCC3)cc2)Oc2cc(OCc3ccccc3)cc(OCc3ccccc3)c21	Non-toxic	> 20 µM	Non-toxic	3%	–	–
O=C1/C(=C/c2ccc(N3CCOCC3)cc2)Oc2cc(O)cc(O)c21	Non-toxic	11.4 µM	Non-toxic	66%	–	–
O=C1/C(=C/c2ccc(O)cc2)Oc2cc(O)cc(O)c21	Non-toxic	9.7 µM	Non-toxic	61%	–	40 µM
O=C1/C(=C/c2ccccc2)Oc2cc(O)cc(O)c21	Non-toxic	15.1 µM	Non-toxic	59%	–	–
CCCCc1ccc(/C=C2\Oc3cc(F)cc(F)c3C2=O)cc1	Non-toxic	> 20 µM	Non-toxic	–	–	–
O=C1/C(=C/c2ccc(F)cc2)Oc2cc(O)cc(O)c21	Non-toxic	11.2 µM	Non-toxic	80%	–	–
CCc1ccc(/C=C2\Oc3cc(O)cc(O)c3C2=O)cc1	Non-toxic	3.6 µM	Non-toxic	79%	–	–
CCCCn1cc(/C=C2\Oc3cc(O)cc(O)c3C2=O)c2ccccc21	Non-toxic	2.2 µM	Non-toxic	95%	–	–
O=C1/C(=C/c2cccc(O)c2)Oc2cccc(O)c21	Non-toxic	> 20 µM	Non-toxic	37%	–	–
O=C1/C(=C/c2ccccc2O)Oc2cc(O)ccc21	Non-toxic	> 20 µM	Non-toxic	18%	–	–
O=C1/C(=C/c2ccc(O)cc2O)Oc2cccc(O)c21	Non-toxic	2.6 µM	Non-toxic	94%	–	–
COc1cc(OC)c2c(c1)O/C(=C\c1ccccc1O)C2=O	Non-toxic	> 20 µM	Non-toxic	0.7%	–	–
O=C1/C(=C/c2ccc(C3CCCCC3)cc2)Oc2cc(O)cc(O)c21	Non-toxic	2.3 µM	Non-toxic	92%	–	–
CN1CCN(c2ccc(/C=C3\Oc4cccc(O)c4C3=O)cc2)CC1	Non-toxic	3.8 µM	Non-toxic	94%	–	–
O=C1/C(=C/c2ccc(O)cc2)Oc2cc(O)ccc21	Non-toxic	> 20 µM	Non-toxic	35%	–	–
CCCCc1ccc(/C=C2\Oc3ccccc3C2=O)cc1	Non-toxic	> 20 µM	Non-toxic	–	–	–
CCCCc1ccc(/C=C2\Oc3cccc(O)c3C2=O)cc1	Non-toxic	> 20 µM	Non-toxic	42.7%	–	–
CCCCc1ccc(/C=C2\Oc3cc(OC)cc(OC)c3C2=O)cc1	Non-toxic	> 20 µM	Non-toxic	3%	–	–
O=C1/C(=C/c2cccc(O)c2)Oc2cc(O)ccc21	Non-toxic	> 20 µM	Non-toxic	10%	–	–
COc1cc(OC)c(/C=C2\Oc3cccc(O)c3C2=O)c(OC)c1	Non-toxic	> 20 µM	Non-toxic	52%	–	–
